Measured values: ChEMBL document CHEMBL1146735, “Synthesis and biological activity of macrocyclic taxane analogues” (Bioorg Med Chem Lett, 2004)

Legend:
[1] = Compound was evaluated for the ratio of IC50 of A2780/tub cell line to that of IC50 of A2780 cell line; type: functional
Procedure, shortened: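 Resistance ratio: IC50 in the A2780/tub line divided by the IC50 in parental A2780.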

[2] = Compound was evaluated for the median survival time of compound treated mice to that of median survival time of the control mice at a dose of 120 mg/kg/injection
[3] = Compound was evaluated for the ratio of HCT/mdr cell line to that of IC50 of HCT116 cell line; type: functional, HCT-116
Procedure, shortened: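 Resistance ratio: IC50 in the HCT116/mdr line divided by the IC50 in parental HCT116.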

A2780 = experiment: In vitro cytotoxicity against the paclitaxel sensitive […]; type: functional, cell-based; conditions: Homo sapiens
Homo sapiens = organism: Homo sapiens; experiment: Compound was evaluated for the inhibition of tubulin polymerization; type: functional
Procedure, shortened: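 Tubulin polymerization followed by optical density. The value is the compound concentration giving a change of 0.01 OD/h, divided by the corresponding concentration of paclitaxel.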

HCT-116 = experiment: In vitro cytotoxicity against the paclitaxel sensitive human colon carcinoma cell line HCT116; type: functional, cell-based
Procedure, shortened: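 HCT116 cells exposed to compound for 72 h. Viability read by MTS assay and IC50 derived from it.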

[4] = Compound was evaluated for the median survival time of compound treated mice to that of median survival time of the control mice at a dose of 200 mg/kg/injection; type: functional
Procedure, shortened: (§1)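 Balb/c × DBA/2 F1 hybrid mice implanted intraperitoneally with a 2% (w/v) brei of M109 lung carcinoma. Treatment was by intraperitoneal injection on days 5 and 8 post-implant. Survival was followed daily to about 75–90 days, with an untreated control group in each experiment. %T/C = median survival of treated mice / median survival of controls × 100.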

[5] = Compound was evaluated for the median survival time of compound treated mice to that of median survival time of the control mice at a dose of 100 mg/kg/injection; type: functional; procedure, shortened: as §1

| Compound | R/S ratio [1] | T/C [2] | R/S ratio [3] | IC50 (A2780) | Tubulin (Homo sapiens) | IC50 (HCT-116) | T/C [4] | T/C [5] |
| --- | --- | --- | --- | --- | --- | --- | --- | --- |
| CC(=O)O[C@H]1[C@@H]2CO[C@@H]2[C@@H]2OCOCC(C)(C)COCO[C@H]3C(=O)[C@@]2(C)[C@@H]1[C@H](OC(=O)c1ccccc1)[C@]1(O)C[C@H](OC(=O)[C@H](O)[C@@H](NC(=O)c2ccccc2)c2ccccc2)C(C)=C3C1(C)C | 23 | 118% | 11 | 18 nM | 2.87 | 17.2 nM | – | – |
| CC(=O)O[C@H]1[C@@H]2CO[C@@H]2[C@@H]2OCOCCOC(=O)O[C@H]3C(=O)[C@@]2(C)[C@@H]1[C@H](OC(=O)c1ccccc1)[C@]1(O)C[C@H](OC(=O)[C@H](O)[C@@H](NC(=O)c2ccccc2)c2ccccc2)C(C)=C3C1(C)C | 32 | – | 31 | 2.1 nM | 0.73 | 1.9 nM | – | – |
| CC(=O)O[C@H]1[C@@H]2CO[C@@H]2[C@@H]2OCOCCOCO[C@H]3C(=O)[C@@]2(C)[C@@H]1[C@H](OC(=O)c1ccccc1)[C@]1(O)C[C@H](OC(=O)[C@H](O)[C@@H](NC(=O)c2ccccc2)c2ccccc2)C(C)=C3C1(C)C | 15 | – | 10 | 2.6 nM | 1.49 | 3 nM | 174% | – |
| CC(=O)O[C@H]1[C@@H]2CO[C@@H]2[C@@H]2OCOCCOCO[C@H]3C(=O)[C@@]2(C)[C@@H]1[C@H](OC(=O)c1ccccc1)[C@]1(O)C[C@H](OC(=O)[C@H](O)[C@@H](NC(=O)OC(C)(C)C)c2ccccc2)C(C)=C3C1(C)C | 6 | – | 12 | 18.5 nM | 0.67 | 0.8 nM | – | 190% |
